Test results from ChEMBL document CHEMBL5661979, “Pharmacological inhibition of BMK1 suppresses tumor growth through promyelocytic leukemia protein” (Cancer Cell, 2010).
Activity calls are given as the source filed them. No cut-off for these calls is given here.

How the values were obtained:
[1] = molecular target: Serine/threonine-protein kinase mTOR (Homo sapiens, UniProt P42345); test: Inhibition of FRAP in human HeLa cells lysate pre incubated for 15 mins followed by ATP acyl phosphate probe addition and measured after 10 mins by LC-MS/MS analysis; type: subcellular
[2] = molecular target: Rho-associated protein kinase (Homo sapiens, UniProt O75116+Q13464); test: Inhibition of ROCK1/2 in human HeLa cells lysate pre incubated for 15 mins followed by ATP acyl phosphate probe addition and measured after 10 mins by LC-MS/MS analysis; type: subcellular
[3] = molecular target: T1, Serine/threonine-protein kinase Sgk3 (Homo sapiens, UniProt Q96BR1); test: Inhibition of SGK3 K1 site in human HeLa cells lysate pre incubated for 15 mins followed by ATP acyl phosphate probe addition and measured after 10 mins by LC-MS/MS analysis; type: subcellular
T1 sequence (Q96BR1 whole entry): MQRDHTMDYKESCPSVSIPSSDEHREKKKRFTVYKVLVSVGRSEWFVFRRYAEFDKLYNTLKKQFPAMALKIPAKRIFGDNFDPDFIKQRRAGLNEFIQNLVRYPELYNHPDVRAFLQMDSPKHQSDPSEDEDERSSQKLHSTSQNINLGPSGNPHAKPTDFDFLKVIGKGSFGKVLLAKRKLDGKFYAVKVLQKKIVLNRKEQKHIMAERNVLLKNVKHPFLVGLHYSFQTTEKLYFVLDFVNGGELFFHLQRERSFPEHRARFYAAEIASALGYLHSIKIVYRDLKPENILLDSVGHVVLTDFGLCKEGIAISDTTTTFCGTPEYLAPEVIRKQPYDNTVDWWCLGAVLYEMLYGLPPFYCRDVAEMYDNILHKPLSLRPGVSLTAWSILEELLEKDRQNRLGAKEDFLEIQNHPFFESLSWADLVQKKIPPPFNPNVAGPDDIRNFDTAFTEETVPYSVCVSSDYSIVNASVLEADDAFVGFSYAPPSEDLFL

[4] = molecular target: Mitogen-activated protein kinase kinase kinase 7 (Homo sapiens, UniProt O43318); test: Inhibition of TAK1 in human HeLa cells lysate pre incubated for 15 mins followed by ATP acyl phosphate probe addition and measured after 10 mins by LC-MS/MS analysis; type: subcellular
[5] = molecular target: Serine/threonine-protein kinase B-raf (Homo sapiens, UniProt P15056); test: Inhibition of BRAF in human HeLa cells lysate pre incubated for 15 mins followed by ADP acyl phosphate probe addition and measured after 10 mins by LC-MS/MS analysis; type: subcellular
In short: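 KiNativ-type profiling in HeLa lysate (5 mg/mL total protein). Lysate preincubated 15 min with inhibitor at 50, 10, 2, 0.8 or 0 μM, then ATP or ADP acylphosphate probe added (5 μM final) for 10 min. Reaction stopped with urea and analysed by targeted MS, using up to four fragment ions per kinase peptide-probe conjugate. % inhibition calculated against untreated lysate. Duplicate reactions.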

[6] = Inhibition of PCTAIRE2/ICK in human HeLa cells lysate at 50 uM pre incubated for 15 mins followed by ADP acyl phosphate probe addition and measured after 10 mins by LC-MS/MS analysis relative to control; details: 25 min, condition cancer
[7] = molecular target: T2, Mixed lineage kinase domain-like protein (Homo sapiens) (UniProt Q8NB16); test: Inhibition of MLKL in human HeLa cells lysate at 50 uM pre incubated for 15 mins followed by ADP acyl phosphate probe addition and measured after 10 mins by LC-MS/MS analysis relative to control; type: subcellular; details: time 25.0 min
T2 sequence (whole entry): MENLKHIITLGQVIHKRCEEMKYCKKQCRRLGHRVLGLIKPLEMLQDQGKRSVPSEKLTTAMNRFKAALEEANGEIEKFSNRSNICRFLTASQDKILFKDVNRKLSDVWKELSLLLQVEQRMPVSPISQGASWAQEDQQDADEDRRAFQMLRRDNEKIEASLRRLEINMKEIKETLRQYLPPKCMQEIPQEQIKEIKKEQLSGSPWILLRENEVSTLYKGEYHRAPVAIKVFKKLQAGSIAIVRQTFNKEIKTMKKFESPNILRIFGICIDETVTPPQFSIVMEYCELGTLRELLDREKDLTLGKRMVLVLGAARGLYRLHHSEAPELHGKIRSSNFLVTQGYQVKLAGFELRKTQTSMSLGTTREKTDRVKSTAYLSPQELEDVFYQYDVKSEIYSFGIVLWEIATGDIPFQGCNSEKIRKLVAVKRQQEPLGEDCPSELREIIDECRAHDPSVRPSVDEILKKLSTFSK

[8] = molecular target: T3, EKC/KEOPS complex subunit TP53RK (Homo sapiens) (UniProt Q96S44); test: Inhibition of PRPK in human HeLa cells lysate at 10 uM pre incubated for 15 mins followed by ADP acyl phosphate probe addition and measured after 10 mins by LC-MS/MS analysis relative to control; type: subcellular; details: time 25.0 min
T3 sequence (whole entry): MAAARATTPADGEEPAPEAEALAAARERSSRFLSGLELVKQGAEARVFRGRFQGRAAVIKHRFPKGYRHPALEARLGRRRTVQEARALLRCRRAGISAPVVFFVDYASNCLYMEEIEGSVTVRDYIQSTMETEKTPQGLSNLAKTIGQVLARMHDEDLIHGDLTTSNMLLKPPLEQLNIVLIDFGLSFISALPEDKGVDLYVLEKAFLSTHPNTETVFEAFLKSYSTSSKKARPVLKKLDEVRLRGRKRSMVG

[9] = molecular target: Ribosomal protein S6 kinase alpha-5 (Homo sapiens, UniProt O75582); test: Inhibition of MSK1 domain 1 K1 site in human HeLa cells lysate at 2 uM pre incubated for 15 mins followed by ADP acyl phosphate probe addition and measured after 10 mins by LC-MS/MS analysis relative to control; type: subcellular; details: time 25.0 min
[10] = Inhibition of HGK/MINK/TNIK in human HeLa cells lysate at 2 uM pre incubated for 15 mins followed by ADP acyl phosphate probe addition and measured after 10 mins by LC-MS/MS analysis relative to control; details: 25 min, condition cancer
[11] = molecular target: Cyclin-dependent kinase 8/19 (Homo sapiens, UniProt P49336+Q9BWU1); test: Inhibition of CDK8/CDK11 in human HeLa cells lysate at 50 uM pre incubated for 15 mins followed by ATP acyl phosphate probe addition and measured after 10 mins by LC-MS/MS analysis relative to control; type: subcellular; details: time 25.0 min
In short: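 KiNativ profiling in HeLa lysate (5 mg/mL total protein). Lysate incubated 15 min with inhibitor at 50, 10, 2, 0.8 or 0 μM. ATP or ADP acylphosphate probe then added (5 μM final) and reacted 10 min. Reaction stopped with urea and analysed by targeted MS, using up to four fragment ions per kinase peptide-probe conjugate. % inhibition taken against untreated lysate. Run in duplicate.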

[12] = Toxicity in C57Bl/6 mouse assessed as effect on creatinine level at 50 mg/kg, ip for 14 days (reference value: < 0.2 mg/dl); type: organism-based; details: in vivo, 336 h, time 14 day
[13] = molecular target: Mitogen-activated protein kinase 7 (Mus musculus) (UniProt Q9WVS8); test: Inhibition of BMK1 in pml null mouse MEF cells assessed as increase in p21 protein expression at 5 uM incubated for 16 hrs by Western blot analysis; type: cell-based
In short: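 Pml+/+ or Pml−/− MEFs treated ±5 μM inhibitor for 16 h. Lysates western blotted for p21, quantified by densitometry and normalized to GAPDH, relative to untreated Pml+/+ MEF set as 1. n = 3, ±SEM.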

Chain of Ribosomal protein S6 kinase alpha-5 (O75582 whole entry, looked up, the tested form may be a part): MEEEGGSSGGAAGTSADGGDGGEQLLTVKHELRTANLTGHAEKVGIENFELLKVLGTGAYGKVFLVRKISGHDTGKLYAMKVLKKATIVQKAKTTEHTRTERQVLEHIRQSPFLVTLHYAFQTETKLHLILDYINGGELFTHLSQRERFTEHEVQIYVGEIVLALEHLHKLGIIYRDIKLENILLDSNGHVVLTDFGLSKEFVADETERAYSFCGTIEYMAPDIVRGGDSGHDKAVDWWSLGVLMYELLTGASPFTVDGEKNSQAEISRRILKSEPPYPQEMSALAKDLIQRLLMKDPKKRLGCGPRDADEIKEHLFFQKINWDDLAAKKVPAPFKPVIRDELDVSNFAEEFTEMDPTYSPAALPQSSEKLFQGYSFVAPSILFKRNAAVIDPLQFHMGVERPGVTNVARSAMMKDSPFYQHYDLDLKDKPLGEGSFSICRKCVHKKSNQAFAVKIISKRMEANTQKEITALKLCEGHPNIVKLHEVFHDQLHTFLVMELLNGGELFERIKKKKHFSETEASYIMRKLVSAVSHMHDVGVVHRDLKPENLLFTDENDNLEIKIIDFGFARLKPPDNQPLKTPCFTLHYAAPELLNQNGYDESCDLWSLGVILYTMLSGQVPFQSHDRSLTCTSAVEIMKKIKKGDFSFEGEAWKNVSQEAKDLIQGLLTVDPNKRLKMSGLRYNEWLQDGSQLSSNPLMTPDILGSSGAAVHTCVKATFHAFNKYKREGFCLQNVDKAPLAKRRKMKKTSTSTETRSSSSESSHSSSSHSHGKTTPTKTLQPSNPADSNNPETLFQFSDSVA
Chain of Mitogen-activated protein kinase kinase kinase 7 (O43318 whole entry): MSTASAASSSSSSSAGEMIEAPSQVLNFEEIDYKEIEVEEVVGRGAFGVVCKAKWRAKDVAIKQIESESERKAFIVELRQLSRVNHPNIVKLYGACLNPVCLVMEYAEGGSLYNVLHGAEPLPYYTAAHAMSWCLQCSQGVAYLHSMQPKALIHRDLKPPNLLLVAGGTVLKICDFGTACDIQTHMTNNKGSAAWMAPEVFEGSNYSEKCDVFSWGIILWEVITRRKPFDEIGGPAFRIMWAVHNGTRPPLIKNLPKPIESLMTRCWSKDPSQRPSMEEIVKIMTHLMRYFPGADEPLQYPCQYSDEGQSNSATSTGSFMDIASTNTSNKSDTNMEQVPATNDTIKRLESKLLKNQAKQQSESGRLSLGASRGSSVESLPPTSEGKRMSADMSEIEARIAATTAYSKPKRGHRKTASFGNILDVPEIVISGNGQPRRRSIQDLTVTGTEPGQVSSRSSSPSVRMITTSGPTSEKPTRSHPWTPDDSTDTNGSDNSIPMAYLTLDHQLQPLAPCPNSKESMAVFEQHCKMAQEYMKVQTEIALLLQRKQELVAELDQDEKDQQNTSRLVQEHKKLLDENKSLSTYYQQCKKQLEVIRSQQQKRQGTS
Chain of Cyclin-dependent kinase 8/19 (P49336 whole entry, looked up, the tested form may be a part): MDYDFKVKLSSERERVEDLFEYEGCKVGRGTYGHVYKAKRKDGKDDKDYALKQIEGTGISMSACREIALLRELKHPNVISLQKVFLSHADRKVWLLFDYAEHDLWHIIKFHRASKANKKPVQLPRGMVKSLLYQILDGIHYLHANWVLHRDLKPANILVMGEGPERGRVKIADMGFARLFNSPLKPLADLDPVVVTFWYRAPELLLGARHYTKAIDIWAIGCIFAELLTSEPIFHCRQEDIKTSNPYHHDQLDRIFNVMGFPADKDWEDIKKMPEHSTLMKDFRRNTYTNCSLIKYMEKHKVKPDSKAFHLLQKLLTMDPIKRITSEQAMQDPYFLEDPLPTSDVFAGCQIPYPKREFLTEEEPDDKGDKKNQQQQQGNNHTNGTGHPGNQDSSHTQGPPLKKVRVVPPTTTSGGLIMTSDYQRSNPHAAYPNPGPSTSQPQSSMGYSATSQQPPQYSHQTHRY
Chain of Cyclin-dependent kinase 8/19 (Q9BWU1 whole entry, looked up, the tested form may be a part): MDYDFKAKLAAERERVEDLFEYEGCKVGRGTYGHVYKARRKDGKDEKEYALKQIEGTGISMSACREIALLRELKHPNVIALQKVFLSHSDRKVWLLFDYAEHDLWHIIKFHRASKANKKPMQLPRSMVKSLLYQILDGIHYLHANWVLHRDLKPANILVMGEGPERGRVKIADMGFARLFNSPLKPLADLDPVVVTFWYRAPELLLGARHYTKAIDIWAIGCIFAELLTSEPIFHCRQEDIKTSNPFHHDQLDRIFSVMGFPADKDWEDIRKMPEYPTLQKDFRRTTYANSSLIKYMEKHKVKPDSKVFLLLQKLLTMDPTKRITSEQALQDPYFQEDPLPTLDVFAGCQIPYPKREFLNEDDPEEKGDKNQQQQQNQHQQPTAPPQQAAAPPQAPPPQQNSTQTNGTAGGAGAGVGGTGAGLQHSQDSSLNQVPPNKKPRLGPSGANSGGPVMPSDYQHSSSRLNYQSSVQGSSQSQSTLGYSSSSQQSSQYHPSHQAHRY
Chain of Mitogen-activated protein kinase 7 (Mus musculus) (Q9WVS8 whole entry): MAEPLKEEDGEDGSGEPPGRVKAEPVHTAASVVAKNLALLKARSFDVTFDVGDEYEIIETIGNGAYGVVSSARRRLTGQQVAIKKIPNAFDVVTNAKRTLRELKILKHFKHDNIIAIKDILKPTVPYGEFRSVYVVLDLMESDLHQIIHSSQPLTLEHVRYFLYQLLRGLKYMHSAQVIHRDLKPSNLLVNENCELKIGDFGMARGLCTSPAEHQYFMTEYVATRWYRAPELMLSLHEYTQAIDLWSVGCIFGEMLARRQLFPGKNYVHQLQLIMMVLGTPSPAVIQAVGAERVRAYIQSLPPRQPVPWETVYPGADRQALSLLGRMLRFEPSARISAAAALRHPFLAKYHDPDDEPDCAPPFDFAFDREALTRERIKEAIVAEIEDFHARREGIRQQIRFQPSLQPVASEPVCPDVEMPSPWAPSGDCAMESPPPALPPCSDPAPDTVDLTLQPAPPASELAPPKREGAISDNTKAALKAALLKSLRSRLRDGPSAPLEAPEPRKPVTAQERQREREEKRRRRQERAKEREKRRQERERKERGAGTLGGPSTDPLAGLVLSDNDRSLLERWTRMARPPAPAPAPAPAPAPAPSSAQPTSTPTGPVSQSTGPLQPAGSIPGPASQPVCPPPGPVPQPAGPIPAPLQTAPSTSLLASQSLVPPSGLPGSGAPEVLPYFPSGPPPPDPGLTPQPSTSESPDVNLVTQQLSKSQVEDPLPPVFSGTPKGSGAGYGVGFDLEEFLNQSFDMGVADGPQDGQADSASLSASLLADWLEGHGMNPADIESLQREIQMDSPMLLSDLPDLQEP
Chain of Serine/threonine-protein kinase B-raf (P15056 whole entry, the tested form may be a part): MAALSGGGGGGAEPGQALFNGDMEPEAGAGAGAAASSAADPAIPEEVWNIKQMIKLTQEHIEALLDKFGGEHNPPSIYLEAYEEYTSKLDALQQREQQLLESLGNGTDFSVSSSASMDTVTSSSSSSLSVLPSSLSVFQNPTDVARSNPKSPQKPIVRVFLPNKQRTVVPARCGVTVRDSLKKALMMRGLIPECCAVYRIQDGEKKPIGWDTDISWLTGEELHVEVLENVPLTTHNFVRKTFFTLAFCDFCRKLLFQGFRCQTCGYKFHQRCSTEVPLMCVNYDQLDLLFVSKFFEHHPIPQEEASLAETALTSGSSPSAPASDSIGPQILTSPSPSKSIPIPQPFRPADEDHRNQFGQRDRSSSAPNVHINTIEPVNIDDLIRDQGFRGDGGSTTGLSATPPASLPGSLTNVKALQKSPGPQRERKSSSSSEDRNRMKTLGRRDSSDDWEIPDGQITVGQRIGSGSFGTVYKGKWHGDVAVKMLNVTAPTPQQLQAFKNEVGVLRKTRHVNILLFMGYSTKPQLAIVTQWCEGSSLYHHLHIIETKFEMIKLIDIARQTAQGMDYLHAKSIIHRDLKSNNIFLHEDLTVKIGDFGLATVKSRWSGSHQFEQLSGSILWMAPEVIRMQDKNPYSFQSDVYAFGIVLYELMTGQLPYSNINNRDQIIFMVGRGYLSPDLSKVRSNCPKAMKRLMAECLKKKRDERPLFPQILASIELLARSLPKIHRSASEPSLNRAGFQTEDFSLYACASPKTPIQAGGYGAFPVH

Q: Which IC50 [1] does the source give for CCOc1cc(N2CCC(O)CC2)ccc1Nc1ncc2c(n1)N(C)c1ccccc1C(=O)N2C here?
A: > 50 µM

Q: And the IC50 [2]?
A: > 50 µM

Q: What about the IC50 [3] of the same compound?
A: > 50 µM

Q: And the IC50 [4]?
A: > 50 µM

Q: What about the IC50 [5] of the same compound?
A: > 50 µM

Q: What about the inhibition at 50 µM [6] of the same compound?
A: 4.1%

Q: What about the inhibition [7] of the same compound?
A: -6.7%

Q: What about the inhibition [8] of the same compound?
A: 13.5%

Q: What about the inhibition [9] of the same compound?
A: 28%

Q: What about the inhibition at 2 µM [10] of the same compound?
A: 8.7%

Q: And the inhibition [11]?
A: 7.7%

Q: What about the Activity [12] of the same compound?
A: < 0.2 mg/dL

Q: And the inhibition [13]?
A: inactive
